Laboratory results as given in paper PMC5844354 (Chembiochem : a European journal of chemical biology, 2018).
One block for each molecule: values may come before it.

Experiments:
Fis1 [1] = molecular target: T1, Fis1 (Homo sapiens, UniProt Q9Y3D6); type: binding; conditions: for binding to Fis1 in library screen: 1 mM fragment, 352-fragment library screen; for nonspecific NMR crosspeak broadening of Fis1: 1 mM compound, 50 μM 15N-Fis1, SOFAST-HMQC
T1 sequence (Q9Y3D6 1-125): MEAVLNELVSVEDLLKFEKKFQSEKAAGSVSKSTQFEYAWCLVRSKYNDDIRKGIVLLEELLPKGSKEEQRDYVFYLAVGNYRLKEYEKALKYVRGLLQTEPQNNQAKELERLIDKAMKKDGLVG
In short: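 Human Fis1 cytosolic domain (residues 1–125), His₆-SUMO fusion, expressed in ¹⁵N minimal medium and Ni-affinity purified. Buffer was 50 mM sodium phosphate pH 7.0, 175 mM NaCl, 2 mM DTT, 10% D₂O. Library screen: 352 fragments pooled six per sample, 1 mM each, 97 μM protein, 3% [D₆]DMSO, hits at +1 σ. Follow-up: single fragments at 1 mM with 50 μM protein. ¹H,¹⁵N SOFAST-HMQC at 25°C.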

Fis1 [2] = molecular target: T1, Fis1; test: Mass spectrometry of Fis1 with interfering compounds; conditions: from apo Fis1 14 487.2 Da; suggests direct chemical modification
BRD4(BD2) = BRD4(BD2) (Homo sapiens, UniProt O60885); test: NMR titration; type: binding
[3] = molecular target: first bromodomain of BRD4; conditions: cited from earlier work
CXCL12 = CXCL12 (Homo sapiens, UniProt P48061); test: 2D protein-detected NMR of individual compounds at 1 mM against 15N-CXCL12; type: binding; conditions: 1 mM compound, 100 μM 15N-CXCL12, SOFAST-HMQC
Chain of CXCL12 (P48061 22-89 limits assumed): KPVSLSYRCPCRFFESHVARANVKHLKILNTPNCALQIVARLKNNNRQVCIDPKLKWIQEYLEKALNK
In short: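 Commercial recombinant human ¹⁵N-CXCL12. Each test compound was screened singly: 1 mM final in 0.5% (v/v) [D₆]DMSO, 99.5 μM final protein, with a DMSO control. Buffer was 50 mM sodium phosphate pH 6.0, 0.02% sodium azide, 10% D₂O. ¹H,¹⁵N SOFAST-HMQC at 25°C and 600 MHz with cryoprobe; 16 scans, 1024 × 210 complex points. Spectra were overlaid on the DMSO control.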

Structure (SMILES): Nc1cc2ccccc2cc1O [3-amino-2-naphthol]
binding to Fis1 in library screen (Fis1 [1]): none of which bound appreciably

Structure (SMILES): Nc1ccc(O)cc1 [4-aminophenol]
nonspecific NMR crosspeak broadening of Fis1 (Fis1 [1]): did not induce nonspecific NMR crosspeak broadening

Structure (SMILES): O=C1c2ccccc2C(=O)C1(O)O [ninhydrin]
nonspecific NMR crosspeak broadening of Fis1 (Fis1 [1]): induce nonspecific NMR crosspeak broadening across all targets screened | nonspecific NMR crosspeak broadening of CXCL12 (CXCL12): induce nonspecific NMR crosspeak broadening across all targets screened

The next lines start with results.

binding to Fis1 in library screen (Fis1 [1]): none of which bound appreciably
Structure (SMILES): Nc1cccc2cccc(N)c12 [1,8-diaminonaphthalene]

mass shift of Fis1 (Fis1 [2]): 119.7 Da
Structure (SMILES): Cc1cc(O)ccc1O [2-methylbenzene-1,4-diol]

Kd (BRD4(BD2)): 1600 µM
Structure (SMILES): CC(=O)Nc1ccc(O)cc1 [acetaminophen]
Kd [3]: 290 µM

binding to Fis1 in library screen (Fis1 [1]): none of which bound appreciably
Structure (SMILES): NS(=O)(=O)c1ccc2ccccc2c1 [naphthalene-2-sulfonamide]
